Assay outcomes deposited in PubChem BioAssay by Johns Hopkins Ion Channel Center.
TRPC4 act – activators of mouse TRPC4 channel; Q9QUQ5; HEK293 TRPC4beta/mu-opioid, Fluo4 calcium fluorescence; active compounds read high; B-score at 10 µM; actives 0.49% (n = 310,000); AID 2237;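 active = B-score above 5 SD of library B-scores, and initial fluorescence ratio not above library mean plus 5 SD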;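 also: positive B-score marks a calcium rise read as TRPC4 activation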
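Material: TRPC4beta and mu-opioid receptor HEK293 stable cells | Incubation: 45 min room-temperature Fluo4 loading, 110 s read | Detection: Kinetic Fluo4 calcium fluorescence | Measure: Integrated baseline-normalised fluorescence ratio, converted to per-well B score | Benchmarks: Low control buffer alone, high control maximal DAMGO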
TRPC4 inh – blocks the mouse TRPC4 cation channel | HEK293 TRPC4beta/mu-opioid, DAMGO-evoked Fluo4 calcium flux; active compounds read low | B-score at 10 µM | actives 0.39% (n = 300,000) | Q9QUQ5;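 active = B-score over 3 SD under the library average, no early fluorescence shift, positive overall ratio signal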
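Material: HEK293 cells with stable TRPC4beta plus mu-opioid receptor expression; probe or stimulus: DAMGO in two steps, submaximal then maximal; technique: Fluo4 calcium fluorescence by kinetic imaging, 5 s 1 Hz baseline; measure: integrated fluorescence ratio relative to baseline, converted to per-well B score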
TRPC6 inh – mouse TRPC6 channel inhibition | Q61143 | B-score at 10 µM | HEK293-TRPC6, membrane potential dye, ACh-evoked depolarization; active compounds read low | actives 1.1% (n = 310,000);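 active = B-score under library mean minus 3 SD, initial fluorescence not abnormally high, positive integrated signal ratio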;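 also: B-score derived from integrated fluorescence ratio over the kinetic read; more negative B-score means stronger inhibition of depolarization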
TRPC4 potent – allosteric potentiators of mouse TRPC4 channel | actives 0.42% (n = 310,000) | HEK293 TRPC4beta/mu-opioid, DAMGO EC20, Fluo-4 Ca2+ flux; active compounds read high | B-score at 10 µM;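 active = B-score of calcium response area above 5 SD of library B-scores, with initial fluorescence ratio within 5 SD of library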;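 also: B-score of integrated fluorescence ratio over time as area under calcium response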
TRPC6 activator – activates the mouse TRPC6 cation channel. AID 2550. Q61143. actives 0.13% (n = 310,000). HEK293-TRPC6 membrane potential dye fluorescence; active compounds read high. B-score at 10 µM;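 active = B-score of the integrated fluorescence ratio above library mean plus 3 SD, and starting fluorescence ratio within library mean plus 5 SD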;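 also: higher score means more depolarization so channel activation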
Kir21 block – blocks the mouse Kir2.1 inward-rectifier potassium channel | P35561 | AID 1672 | actives 0.85% (n = 310,000) | B-score at 10 µM | HEK293-Kir2.1, FluxOR thallium flux fluorescence; active compounds read low;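 active = fluorescence ratio B-score at or below minus 3 SD of library scores, with starting-brightness B-score within 2 SD, cut at about -4.2 in these data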;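 also: channel flux triggered by added potassium and thallium sulfate stimulus; B-score of peak minus minimum fluorescence over baseline after thallium stimulus; more negative B-score means stronger Kir2.1 block with less thallium influx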
* marks the source's active call; other numbers are inactive results; i = inactive. An excerpt weighted towards active compounds, which were near 2.9% of everything screened.

SMILES	TRPC4 act	TRPC4 inh	TRPC6 inh	TRPC4 potent	TRPC6 activator	Kir21 block
CN(C)/C(CN1CCOCC1)=C1\N=C(c2ccccc2)OC1=O	i	i	i	i	i	-0.29
O=C(/C=C/c1ccc([N+](=O)[O-])cc1)c1cccnc1	i	i	i	i	i	-4.28*
O=C(O)C1C2CCC(CC2)C1C(=O)N1CCN(Cc2ccc(F)cc2)CC1 (configuration not stated)	87*	i	i	i	i	0.35
NC(=O)C1CCN(CC(O)COc2ccc(-c3ccccc3)cc2)CC1 (configuration not stated)	i	i	i	i	i	-0.52
COc1cc(CN2CCCC(C(=O)N3CCc4ccccc4C3)C2)cc(OC)c1OC (configuration not stated)	55*	i	i	i	i	-1.53
COC(=O)c1cccc(S(=O)(=O)N2CCC(n3nnc4cc(F)ccc43)CC2)c1	i	i	i	i	i	-0.19
O=C(O)c1ccc(N/N=C/c2c[nH]c3ccccc23)cc1	i	i	-5.19*	i	i	-0.03
O=C(NC1CCN(Cc2ccccc2)CC1)C1CCCN(S(=O)(=O)c2cccc3nonc23)C1 (configuration not stated)	i	i	i	10*	i	0.65
NC(=O)C1(N2CCCCC2)CCN(C(=S)NC2CCCC2)CC1	i	i	i	i	i	1.47
O=C(COc1cccc2ccccc12)N/N=C/c1ccc(Sc2nc3ccccc3s2)o1	i	i	i	i	i	-1
COc1cc(CN2CCc3c([nH]c4ccccc34)C2)cc(OC)c1	i	i	i	i	i	-4.2*
Cn1c(SCC(=O)Nc2ccc3c(c2)OCCO3)nnc1-c1cccnc1	i	i	i	i	i	0.04
O=[N+]([O-])c1c(Nc2ccccc2O)cc(Cl)c2nonc12	i	i	i	i	i	-7.18*
CC(NC(=O)c1ccc(CS(C)(=O)=O)cc1)C1CC2CCC1C2 (configuration not stated)	i	i	i	i	i	0.91
Cc1cc(=O)oc2cc(OC(C)C(=O)N3CCCc4ccccc43)ccc12 (configuration not stated)	i	i	i	i	i	0.22
CC1Cc2ccccc2N1C(=O)CN1CCCCC1 (configuration not stated)	i	i	i	i	i	0.2
CCOc1nc(S(=O)(=O)c2ccc(C)cc2)c(Cl)s1	i	i	i	i	i	1.81
Cc1ccsc1C(=O)Nc1nnc(-c2ccco2)o1	i	i	i	i	i	-0.92
O=C(Nc1ccccn1)c1cc2ccccc2o1	i	i	i	i	i	-0.11
CCOC(=O)C1=C(C)N=C2SC(C(=O)OC)=CC(=O)N2C1c1ccc(OC)cc1 (configuration not stated)	i	i	i	i	i	-5.72*
CN(C)C(=O)Cn1c(SCC(=O)N2CCCc3ccccc32)nc2ccccc21	i	i	i	i	i	-1.78
Cc1ccc(/C=C2\SC(N3CCCC3)=NC2=O)cc1	i	i	i	i	i	-0.09
CCC1CN(C(=O)Nc2ccc(C)cc2)c2cc(C)ccc2O1 (configuration not stated)	i	-6*	i	i	i	-0.87
CNc1ccc(S(=O)(=O)NCC(=O)OCC(=O)Nc2cccc(Cl)c2Cl)cc1[N+](=O)[O-]	i	i	i	i	i	-0.77
C#Cc1ccc(CN2CCCC(C(=O)Nc3ccccc3Oc3cccnc3)C2)cc1 (configuration not stated)	i	-6*	i	i	i	-5.13*
SMILES	TRPC4 act	TRPC4 inh	TRPC6 inh	TRPC4 potent	TRPC6 activator	Kir21 block
COc1cccc(C(C[N+](=O)[O-])c2c(C)[nH]n(-c3ccccc3)c2=O)c1 (configuration not stated)	i	i	i	i	i	-12.7*
COc1ccc(OC)c(CNc2nc3ccccc3n2CCN2CCCCC2)c1	i	i	i	i	i	-3.18
CC(CCc1ccccc1)NC(=O)CNc1cccc([N+](=O)[O-])c1 (configuration not stated)	i	i	i	i	i	-4.67*
Cc1ccc(C2=NN(S(=O)(=O)c3ccccc3)C(c3ccccc3O)C2)cc1 (configuration not stated)	i	i	i	13*	i	0
CCN(CC)CCn1c2ccccc2c2nc3ccccc3nc21	i	i	i	i	i	-0.01
O=C(Nc1ccc2c(c1)OCO2)N1CCN(c2ncc(C(F)(F)F)cc2Cl)CC1	55*	i	i	i	i	-1.86
O=C(Nc1ccnn1C1CCN(C/C=C/c2ccccc2)CC1)C1CCCC1	i	i	i	i	i	-0.82
CN1CCCC(OC(=O)c2cc(Cl)ccc2Cl)C1 (configuration not stated)	65*	i	i	13*	i	0.62
COc1ccc(OC)c(NC(=O)COC(=O)Cc2ccc(Br)cc2)c1	i	i	i	i	i	0.67
O=C1C2CC=CCC2C(=O)N1c1ccc(NCCc2ccccc2)c([N+](=O)[O-])c1 (configuration not stated)	i	i	i	i	i	-1.1
NC(N)=N/N=C/c1ccc(OCc2ccc(Cl)cc2)cc1	i	i	i	i	i	-9.85*
Cc1cccc(C)c1N1CCc2cn[nH]c21	i	-6*	i	i	i	1.79
O=C(CSc1ncn[nH]1)Nc1ccccc1Sc1ccc(Cl)cc1	i	i	i	i	i	-4.71*
COc1ccccc1C(=O)N(CN1CCCC1=O)c1cccc(Cl)c1	i	i	i	i	i	-2
COCCNc1c2c(nc3c(-c4ccccc4)c(C)nn13)CCC2	i	i	i	i	i	-0.72
COC(=O)c1cccc2c1-c1ccccc1/C2=N/O	i	-7*	i	i	i	0.54
COc1cc2ccccc2c2c1CCCC2=O	i	-6*	i	i	i	-1.07
Cc1cc(C)cc(NC(=S)N=Nc2c(O)n(C)c3ccc(S(=O)(=O)N4CCOCC4)cc23)c1	i	i	i	i	i	0.58
O=C(CCCN1C(=O)/C(=C/c2ccc(F)cc2)SC1=S)NCCCn1ccnc1	i	i	i	i	i	-4.68*
COc1ccc(NC(=O)CSc2nc3c(c(=O)n2-c2ccccc2OC)SCC3)cc1	i	i	i	i	i	0.34
